Source: ChEMBL document CHEMBL1140782, “Nitrogen-appended N-alkylsulfonamides as inhibitors of gamma-secretase” (Bioorg Med Chem Lett, 2008)

system: Mus musculus; experiment: Reduction of amyloid beta levels in Tg2576 beta-APP-Swedish transgenic mouse at 500 umol/kg, po after 3 hrs; type: functional; parameters: scale not given: the % may be the effect or the level left; details: not given

Structure (SMILES)	Activity
CCC[C@@H](C)N(c1cc(Cl)ccc1CO)S(=O)(=O)c1ccc(Cl)cc1	25%

system: Brain; experiment: Drug level in Tg2576 beta-APP-Swedish transgenic mouse brain at 200 umol/kg, po; type: ADME, organism-based; details: in vivo, read-out: Drug uptake
In short: (§1)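 Tg2576 βAPP-Swedish transgenic mice received a single oral dose of 200 µmol/kg. At 3 h after dosing, brain Aβ was measured as percent reduction, and compound concentrations were measured in plasma and brain in nM, reported as mean ± deviation.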

Structure (SMILES)	concentration
C[C@H](CCCN(C)S(C)(=O)=O)N(c1cc(Cl)ccc1CO)S(=O)(=O)c1ccc(Cl)cc1	0.759 µM
C[C@H](CCCn1cnnn1)N(c1cc(Cl)ccc1CO)S(=O)(=O)c1ccc(Cl)cc1	1.16 µM

system: Mus musculus; experiment: Reduction of amyloid beta levels in Tg2576 beta-APP-Swedish transgenic mouse at 200 umol/kg, po after 3 hrs; type: functional; parameters: scale not given: the % may be the effect or the level left; details: not given; in short: as §1

Structure (SMILES)	Activity
C[C@H](CCCN(C)S(C)(=O)=O)N(c1cc(Cl)ccc1CO)S(=O)(=O)c1ccc(Cl)cc1	27%
C[C@H](CCCn1cnnn1)N(c1cc(Cl)ccc1CO)S(=O)(=O)c1ccc(Cl)cc1	41%

system: Plasma; experiment: Drug level in Tg2576 beta-APP-Swedish transgenic mouse plasma at 200 umol/kg, po; type: ADME, organism-based; details: in vivo; in short: as §1

Structure (SMILES)	concentration
C[C@H](CCCN(C)S(C)(=O)=O)N(c1cc(Cl)ccc1CO)S(=O)(=O)c1ccc(Cl)cc1	12.3 µM
C[C@H](CCCn1cnnn1)N(c1cc(Cl)ccc1CO)S(=O)(=O)c1ccc(Cl)cc1	5.47 µM

molecular target: Gamma-secretase; experiment: Inhibition of human gamma secretase in H4 cells assessed as reduction of amyloid beta-40 levels; type: cell-based; details: not given
In short: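 Cells were plated in 96 wells and allowed to attach. Medium was then replaced with Ultraculture containing compound at a final 1% DMSO, and cells were incubated overnight. Aβ40 in the conditioned medium was measured by sandwich ELISA, using a C-terminal Aβ40-specific monoclonal capture antibody and an HRP-labelled N-terminal Aβ monoclonal antibody for detection.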

Structure (SMILES)	IC50
C[C@H](CCCNC1CCCO1)N(c1cc(Cl)ccc1CO)S(=O)(=O)c1ccc(Cl)cc1 (stereo partly specified)	29 nM
C[C@H](CCCNC(=O)[C@@H](O)c1ccccc1)N(c1cc(Cl)ccc1CO)S(=O)(=O)c1ccc(Cl)cc1	2.9 nM
COCC(=O)NCCC[C@@H](C)N(c1cc(Cl)ccc1CO)S(=O)(=O)c1ccc(Cl)cc1	6.9 nM
C[C@H](CCCNS(=O)(=O)c1ccccc1)N(c1cc(Cl)ccc1CO)S(=O)(=O)c1ccc(Cl)cc1	7.4 nM
C[C@H](CCCNc1ccccc1)N(c1cc(Cl)ccc1CO)S(=O)(=O)c1ccc(Cl)cc1	36 nM
C[C@H](CCCn1cccn1)N(c1cc(Cl)ccc1CO)S(=O)(=O)c1ccc(Cl)cc1	18 nM
C[C@H](CCCn1nnc(N(C)C)n1)N(c1cc(Cl)ccc1CO)S(=O)(=O)c1ccc(Cl)cc1	5.6 nM
C[C@H](CCCN(C)C)N(c1cc(Cl)ccc1CO)S(=O)(=O)c1ccc(Cl)cc1	6.5 nM
C=C(Cl)CN(c1cc(Cl)ccc1CO)S(=O)(=O)c1ccc(C)cc1	850 nM
C[C@H](CCCNC(=O)Cc1ccccc1)N(c1cc(Cl)ccc1CO)S(=O)(=O)c1ccc(Cl)cc1	26 nM
CCC(=O)NCCC[C@@H](C)N(c1cc(Cl)ccc1CO)S(=O)(=O)c1ccc(Cl)cc1	13 nM
C[C@H](CCCN1CCN(C)CC1)N(c1cc(Cl)ccc1CO)S(=O)(=O)c1ccc(Cl)cc1	29 nM
C[C@H](CCCn1nnnc1N(C)C)N(c1cc(Cl)ccc1CO)S(=O)(=O)c1ccc(Cl)cc1	0.53 nM
C[C@H](CCCN1CCc2ccccc2C1)N(c1cc(Cl)ccc1CO)S(=O)(=O)c1ccc(Cl)cc1	84 nM
C[C@H](CCCN1CCOCC1)N(c1cc(Cl)ccc1CO)S(=O)(=O)c1ccc(Cl)cc1	3.1 nM
Cc1nnn(CCC[C@@H](C)N(c2cc(Cl)ccc2CO)S(=O)(=O)c2ccc(Cl)cc2)n1	6.1 nM
C[C@H](CCCn1ncnn1)N(c1cc(Cl)ccc1CO)S(=O)(=O)c1ccc(Cl)cc1	1.2 nM
CNCCC[C@@H](C)N(c1cc(Cl)ccc1CO)S(=O)(=O)c1ccc(Cl)cc1	262 nM
Cc1nnnn1CCC[C@@H](C)N(c1cc(Cl)ccc1CO)S(=O)(=O)c1ccc(Cl)cc1	0.75 nM
C[C@H](CCCN1CCCCC1)N(c1cc(Cl)ccc1CO)S(=O)(=O)c1ccc(Cl)cc1	50 nM

Structure (SMILES)	IC50
C[C@H](CCCn1ccnc1)N(c1cc(Cl)ccc1CO)S(=O)(=O)c1ccc(Cl)cc1	11 nM
C[C@H](CCCN)N(c1cc(Cl)ccc1CO)S(=O)(=O)c1ccc(Cl)cc1	288 nM
C[C@H](CCCn1cncn1)N(c1cc(Cl)ccc1CO)S(=O)(=O)c1ccc(Cl)cc1	4.8 nM
CCC[C@@H](C)N(c1cc(Cl)ccc1CO)S(=O)(=O)c1ccc(Cl)cc1	5 nM
C[C@H](CCCn1nccn1)N(c1cc(Cl)ccc1CO)S(=O)(=O)c1ccc(Cl)cc1	12 nM
C[C@H](CCCN(C)S(C)(=O)=O)N(c1cc(Cl)ccc1CO)S(=O)(=O)c1ccc(Cl)cc1	0.32 nM
CC(=O)NCCC[C@@H](C)N(c1cc(Cl)ccc1CO)S(=O)(=O)c1ccc(Cl)cc1	7.3 nM
C[C@H](CCCn1ccnn1)N(c1cc(Cl)ccc1CO)S(=O)(=O)c1ccc(Cl)cc1	0.9 nM
C[C@H](CCCNC(=O)CO)N(c1cc(Cl)ccc1CO)S(=O)(=O)c1ccc(Cl)cc1	8.1 nM
C[C@H](CCCNC(=O)[C@H](O)c1ccccc1)N(c1cc(Cl)ccc1CO)S(=O)(=O)c1ccc(Cl)cc1	1.6 nM
C[C@H](CCCNC(=O)CCc1ccccc1)N(c1cc(Cl)ccc1CO)S(=O)(=O)c1ccc(Cl)cc1	72 nM
C[C@H](CCCn1nnc(-c2ccccc2)n1)N(c1cc(Cl)ccc1CO)S(=O)(=O)c1ccc(Cl)cc1	61 nM
CC(C)C(=O)NCCC[C@@H](C)N(c1cc(Cl)ccc1CO)S(=O)(=O)c1ccc(Cl)cc1	14 nM
C[C@H](CCCNC=O)N(c1cc(Cl)ccc1CO)S(=O)(=O)c1ccc(Cl)cc1	5.1 nM
C[C@H](CCCn1nnnc1-c1ccccc1)N(c1cc(Cl)ccc1CO)S(=O)(=O)c1ccc(Cl)cc1	15 nM
C[C@H](CCCNS(C)(=O)=O)N(c1cc(Cl)ccc1CO)S(=O)(=O)c1ccc(Cl)cc1	0.23 nM
C[C@H](CCCNC(=O)c1ccccc1)N(c1cc(Cl)ccc1CO)S(=O)(=O)c1ccc(Cl)cc1	15 nM
C[C@H](CCCN1CCCS1(=O)=O)N(c1cc(Cl)ccc1CO)S(=O)(=O)c1ccc(Cl)cc1	1.1 nM
C[C@H](CCCn1cnnn1)N(c1cc(Cl)ccc1CO)S(=O)(=O)c1ccc(Cl)cc1	0.51 nM
